Source: ChEMBL document CHEMBL5653631, “A Potent and Selective ULK1 Inhibitor Suppresses Autophagy and Sensitizes Cancer Cells to Nutrient Stress” (iScience, 2018)

Assays:
[1] = biological target: Serine/threonine-protein kinase WNK3 (Homo sapiens) (UniProt Q9BYP7); assay: Inhibition of human recombinant Wnk3 at 40 nM related to control ULK1
[2] = biological target: T1, Serine/threonine-protein kinase A-Raf (Homo sapiens) (UniProt P10398); assay: Inhibition of human recombinant ARAF at 40 nM in presence of ATP by radiometric assay relative to control
T1 sequence (whole entry): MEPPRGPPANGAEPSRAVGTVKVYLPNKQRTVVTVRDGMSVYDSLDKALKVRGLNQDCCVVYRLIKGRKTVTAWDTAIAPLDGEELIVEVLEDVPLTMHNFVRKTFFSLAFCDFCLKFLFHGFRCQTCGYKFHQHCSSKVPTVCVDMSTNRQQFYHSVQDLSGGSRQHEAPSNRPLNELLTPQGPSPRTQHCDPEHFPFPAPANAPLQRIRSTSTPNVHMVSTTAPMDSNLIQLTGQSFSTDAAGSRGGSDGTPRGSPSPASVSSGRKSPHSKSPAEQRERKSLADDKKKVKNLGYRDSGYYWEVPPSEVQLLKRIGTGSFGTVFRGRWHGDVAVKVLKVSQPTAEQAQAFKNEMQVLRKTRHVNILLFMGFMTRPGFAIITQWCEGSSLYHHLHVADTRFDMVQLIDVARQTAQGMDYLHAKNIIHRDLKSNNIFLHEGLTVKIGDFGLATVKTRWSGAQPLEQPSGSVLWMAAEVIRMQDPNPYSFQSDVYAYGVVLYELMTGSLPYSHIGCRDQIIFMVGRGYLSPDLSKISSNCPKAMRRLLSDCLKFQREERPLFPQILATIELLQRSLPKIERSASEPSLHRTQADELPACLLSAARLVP
Procedure, shortened: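 Panel of 327 recombinant human kinases, each assayed in vitro by radiometric activity assay in duplicate at a single inhibitor concentration per compound, chosen with reference to its ULK1 inhibition. Activity remaining was expressed as percent of vehicle control, and percent inhibition was calculated as 100 minus percent activity remaining.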

[3] = biological target: Serine/threonine-protein kinase 33 (Homo sapiens) (UniProt Q9BYT3); assay: Inhibition of human recombinant STK33 at 40 nM related to control ULK1
[4] = biological target: Protein kinase C gamma type (Homo sapiens) (UniProt P05129); assay: Inhibition of human recombinant PKCg at 500 nM related to control ULK1
[5] = biological target: T2, Serine/threonine-protein kinase Sgk2 (Homo sapiens) (UniProt Q9HBY8); assay: Inhibition of human recombinant SGK2 at 500 nM in presence of ATP by radiometric assay relative to control
T2 sequence (whole entry): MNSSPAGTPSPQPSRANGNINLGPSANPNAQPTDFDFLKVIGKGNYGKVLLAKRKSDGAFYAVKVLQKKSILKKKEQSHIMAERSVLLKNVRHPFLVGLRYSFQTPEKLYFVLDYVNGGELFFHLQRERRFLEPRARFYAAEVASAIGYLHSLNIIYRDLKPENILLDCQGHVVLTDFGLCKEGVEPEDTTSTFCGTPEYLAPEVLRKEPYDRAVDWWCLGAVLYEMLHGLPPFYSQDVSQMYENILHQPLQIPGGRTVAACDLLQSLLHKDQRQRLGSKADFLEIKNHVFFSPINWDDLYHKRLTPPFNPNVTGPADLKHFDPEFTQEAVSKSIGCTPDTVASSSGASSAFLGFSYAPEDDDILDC

[6] = biological target: T3, Tyrosine-protein kinase ZAP-70 (Homo sapiens) (UniProt P43403); assay: Inhibition of human recombinant ZAP70 at 500 nM in presence of ATP by radiometric assay relative to control
T3 sequence (whole entry): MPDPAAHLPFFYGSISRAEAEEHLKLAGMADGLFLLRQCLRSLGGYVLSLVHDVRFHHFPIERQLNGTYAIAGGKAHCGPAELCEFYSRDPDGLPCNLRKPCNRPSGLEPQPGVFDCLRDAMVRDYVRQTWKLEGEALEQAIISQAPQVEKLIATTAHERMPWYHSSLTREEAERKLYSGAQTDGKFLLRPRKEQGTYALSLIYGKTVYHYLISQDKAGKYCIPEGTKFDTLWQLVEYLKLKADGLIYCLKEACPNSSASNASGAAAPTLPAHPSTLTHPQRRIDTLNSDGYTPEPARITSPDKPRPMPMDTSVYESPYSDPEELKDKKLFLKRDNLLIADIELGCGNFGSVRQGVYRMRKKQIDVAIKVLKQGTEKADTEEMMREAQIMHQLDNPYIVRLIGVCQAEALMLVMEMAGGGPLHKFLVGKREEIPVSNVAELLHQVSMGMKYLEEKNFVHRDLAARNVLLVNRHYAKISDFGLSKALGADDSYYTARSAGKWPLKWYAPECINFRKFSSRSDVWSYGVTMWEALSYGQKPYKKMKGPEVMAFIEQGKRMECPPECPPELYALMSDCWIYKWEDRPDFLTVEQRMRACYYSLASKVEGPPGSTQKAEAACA

[7] = biological target: Serine/threonine-protein kinase WNK2 (Homo sapiens) (UniProt Q9Y3S1); assay: Inhibition of human recombinant Wnk2 at 500 nM related to control ULK1
[8] = biological target: T4, MAP/microtubule affinity-regulating kinase 4 (Homo sapiens) (UniProt Q96L34); assay: Inhibition of human recombinant MARK4 at 15 nM in presence of ATP by radiometric assay relative to control
T4 sequence (whole entry): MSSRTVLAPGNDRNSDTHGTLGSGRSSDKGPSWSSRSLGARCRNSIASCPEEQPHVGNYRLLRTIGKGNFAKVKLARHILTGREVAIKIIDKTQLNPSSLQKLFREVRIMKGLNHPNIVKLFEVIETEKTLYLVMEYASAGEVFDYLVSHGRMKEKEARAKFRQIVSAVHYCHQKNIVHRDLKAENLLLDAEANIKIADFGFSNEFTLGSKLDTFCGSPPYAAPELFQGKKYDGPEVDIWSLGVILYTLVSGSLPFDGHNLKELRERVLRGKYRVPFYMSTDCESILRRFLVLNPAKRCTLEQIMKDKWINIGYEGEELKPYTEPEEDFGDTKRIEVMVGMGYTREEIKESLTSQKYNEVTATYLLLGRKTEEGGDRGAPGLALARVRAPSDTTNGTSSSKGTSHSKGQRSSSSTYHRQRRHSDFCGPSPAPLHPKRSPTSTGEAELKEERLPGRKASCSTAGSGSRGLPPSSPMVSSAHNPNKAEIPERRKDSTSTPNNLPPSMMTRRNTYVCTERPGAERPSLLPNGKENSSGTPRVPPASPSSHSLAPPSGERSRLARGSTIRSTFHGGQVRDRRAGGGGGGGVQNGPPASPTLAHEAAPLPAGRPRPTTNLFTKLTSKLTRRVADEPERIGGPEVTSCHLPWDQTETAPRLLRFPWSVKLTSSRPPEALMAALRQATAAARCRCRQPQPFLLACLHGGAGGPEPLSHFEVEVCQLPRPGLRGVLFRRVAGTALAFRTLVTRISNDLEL

Chain of Serine/threonine-protein kinase WNK3 (Homo sapiens) (Q9BYP7 whole entry): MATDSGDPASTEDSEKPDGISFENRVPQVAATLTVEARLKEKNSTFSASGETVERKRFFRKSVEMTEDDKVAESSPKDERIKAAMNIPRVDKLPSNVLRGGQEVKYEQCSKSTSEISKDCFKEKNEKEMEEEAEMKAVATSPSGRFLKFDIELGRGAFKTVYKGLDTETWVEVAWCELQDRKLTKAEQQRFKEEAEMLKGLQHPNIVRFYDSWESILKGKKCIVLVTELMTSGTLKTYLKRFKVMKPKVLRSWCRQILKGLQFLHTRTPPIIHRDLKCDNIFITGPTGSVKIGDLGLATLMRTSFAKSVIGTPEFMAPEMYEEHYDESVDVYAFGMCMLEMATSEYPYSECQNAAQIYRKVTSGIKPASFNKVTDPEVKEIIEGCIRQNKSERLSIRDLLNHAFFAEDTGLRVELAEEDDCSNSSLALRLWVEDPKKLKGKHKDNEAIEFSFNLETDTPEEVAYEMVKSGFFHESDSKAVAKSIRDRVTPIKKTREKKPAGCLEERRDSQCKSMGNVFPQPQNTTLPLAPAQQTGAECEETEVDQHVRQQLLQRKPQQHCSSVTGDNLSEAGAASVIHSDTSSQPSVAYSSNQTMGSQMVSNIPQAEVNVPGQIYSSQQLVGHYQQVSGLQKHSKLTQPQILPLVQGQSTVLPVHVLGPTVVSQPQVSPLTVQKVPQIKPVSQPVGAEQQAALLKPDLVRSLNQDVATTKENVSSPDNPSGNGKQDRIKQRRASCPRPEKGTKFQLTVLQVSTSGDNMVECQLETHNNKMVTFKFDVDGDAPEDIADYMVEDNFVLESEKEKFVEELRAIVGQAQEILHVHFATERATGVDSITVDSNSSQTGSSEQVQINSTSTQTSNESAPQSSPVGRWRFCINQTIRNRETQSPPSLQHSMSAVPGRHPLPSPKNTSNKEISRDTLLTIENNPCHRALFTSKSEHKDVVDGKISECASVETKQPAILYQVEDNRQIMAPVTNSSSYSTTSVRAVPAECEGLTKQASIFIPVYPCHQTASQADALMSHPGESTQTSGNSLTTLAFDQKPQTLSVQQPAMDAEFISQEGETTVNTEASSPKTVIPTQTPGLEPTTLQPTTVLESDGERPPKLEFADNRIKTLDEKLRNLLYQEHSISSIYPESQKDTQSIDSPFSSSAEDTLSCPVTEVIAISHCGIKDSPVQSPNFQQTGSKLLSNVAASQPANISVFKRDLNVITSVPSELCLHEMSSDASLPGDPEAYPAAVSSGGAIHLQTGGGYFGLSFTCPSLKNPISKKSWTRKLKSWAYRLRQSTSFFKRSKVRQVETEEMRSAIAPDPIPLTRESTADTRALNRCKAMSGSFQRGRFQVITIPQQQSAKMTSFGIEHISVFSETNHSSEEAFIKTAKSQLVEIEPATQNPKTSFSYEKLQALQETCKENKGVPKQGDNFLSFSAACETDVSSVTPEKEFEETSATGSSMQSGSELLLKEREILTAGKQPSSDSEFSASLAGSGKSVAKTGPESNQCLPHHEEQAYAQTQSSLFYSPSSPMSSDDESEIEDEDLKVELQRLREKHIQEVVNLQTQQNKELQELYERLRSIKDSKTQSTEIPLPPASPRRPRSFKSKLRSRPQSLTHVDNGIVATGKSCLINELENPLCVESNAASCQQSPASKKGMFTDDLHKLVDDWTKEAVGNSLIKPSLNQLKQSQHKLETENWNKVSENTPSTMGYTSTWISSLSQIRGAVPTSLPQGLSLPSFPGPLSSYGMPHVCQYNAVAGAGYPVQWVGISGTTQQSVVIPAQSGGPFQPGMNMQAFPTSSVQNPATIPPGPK
Chain of Serine/threonine-protein kinase 33 (Homo sapiens) (Q9BYT3 whole entry, looked up): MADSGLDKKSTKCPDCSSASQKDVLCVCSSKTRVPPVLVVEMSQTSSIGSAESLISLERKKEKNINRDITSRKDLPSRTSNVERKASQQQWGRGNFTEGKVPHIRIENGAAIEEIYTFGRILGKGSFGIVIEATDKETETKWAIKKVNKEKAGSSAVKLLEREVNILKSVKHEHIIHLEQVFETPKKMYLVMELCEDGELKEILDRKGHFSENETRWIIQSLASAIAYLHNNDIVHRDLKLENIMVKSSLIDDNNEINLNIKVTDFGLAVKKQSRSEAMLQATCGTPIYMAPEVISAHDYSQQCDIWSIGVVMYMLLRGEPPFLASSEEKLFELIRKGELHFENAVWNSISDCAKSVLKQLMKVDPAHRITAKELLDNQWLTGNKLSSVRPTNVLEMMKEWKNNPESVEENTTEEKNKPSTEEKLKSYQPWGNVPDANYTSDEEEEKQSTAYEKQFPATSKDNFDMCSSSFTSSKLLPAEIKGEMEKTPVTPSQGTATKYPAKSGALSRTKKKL

## O=C(N[C@@H](C1CC1)C(F)(F)F)c1cc(-c2cnn3cc(-c4ccc(F)cc4)cnc23)cs1
[1]
  fold change (FC): 0.04
[2]
  inhibition: 0%
[3]
  fold change (FC): 0.26

## CNC(=O)c1ccccc1Oc1nc(Nc2cc(OC)c(OC)c(OC)c2)ncc1Br
[4]
  fold change (FC): 0.12
[5]
  inhibition: 17%
[6]
  inhibition: 1%
[7]
  fold change (FC): 0.01

## CC(C)[C@H](NC(=O)c1cc(-c2cnn3cc(-c4ccc(OCCN5CCCCC5)cc4)cnc23)cs1)C(F)(F)F
[8]
  inhibition: 42%
